Activity calls are given as the source filed them. The calls are words filed in the database; no cut-off is given here.
How the values were obtained:
[1] = test system: PC-3; assay: Antiproliferative activity against human PC3 cells after 48 hrs by MTT assay; assay type: functional, cell-based; conditions: PC-3, 48 h
Method in brief: (§1)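 Cells grown in RPMI1640 with 10% FBS and penicillin/streptomycin at 37 °C, 5% CO2. Seeded at 1 × 10^5/mL, grown 24 h, then exposed to compound at 1 × 10^-4 to 1 × 10^-7 mol/L for 48 h. Controls received medium with 1% DMSO. MTT 4 h, formazan dissolved in DMSO, absorbance at 490 nm; IC50 derived.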

[2] = test system: Ishikawa; assay: Antiproliferative activity against human Ishikawa cells assessed as suppression of proliferation at 10 uM after 48 hrs by MTT assay relative to control; assay type: functional
[3] = test system: HepG2; assay: Antiproliferative activity against human HepG2 cells after 48 hrs by MTT assay; assay type: functional, cell-based; conditions: HepG2, 48 h; method in brief: as §1
[4] = test system: MCF7; assay: Antiproliferative activity against human MCF7 cells after 48 hrs by MTT assay; assay type: functional, cell-based; conditions: MCF7, 48 h; method in brief: as §1
[5] = test system: Ishikawa; assay: Antiproliferative activity against human Ishikawa cells after 48 hrs by MTT assay; assay type: functional, cell-based; method in brief: as §1
[6] = test system: HUVEC; assay: Antiproliferative activity against HUVEC after 48 hrs by MTT assay; assay type: functional, cell-based; conditions: Homo sapiens; method in brief: as §1
[7] = test system: MCF7; assay: Cell cycle arrest in human MCF7 cells assessed as G2/M phase accumulation after 6 hrs by propidium iodide staining based flow cytometry; assay type: functional
Method in brief: (§2)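 MCF-7 cells plated at 3 × 10^5 per well and left overnight, then treated in serum-free medium with a DMSO reference control. Cells fixed in 70% ice-cold ethanol, washed in PBS, stained with propidium iodide at 4 °C. Flow cytometry gave percentages in G1, S and G2/M phases. Mean ± SEM of three independent experiments.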

[8] = test system: MCF7; assay: Effect on AIM2 mRNA expression in human MCF7 cells at 0.5 to 2 uM by RT-PCR method; assay type: functional, cell-based
Method in brief: (§3)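 AIM2 mRNA, an ER-independent reference transcript, measured in treated MCF-7 cells by real-time PCR. Normalized to GAPDH and quantified by the ΔΔCT method. Mean ± SD, n = 3.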

[9] = biological target: T1, Estrogen receptor (Homo sapiens) (UniProt P03372); assay: Inhibition of estrogen receptor in human MCF7 cells assessed as inhibition of estradiol-induced PgR mRNA expression by RT-PCR method relative to control; assay type: cell-based
T1 sequence (whole entry): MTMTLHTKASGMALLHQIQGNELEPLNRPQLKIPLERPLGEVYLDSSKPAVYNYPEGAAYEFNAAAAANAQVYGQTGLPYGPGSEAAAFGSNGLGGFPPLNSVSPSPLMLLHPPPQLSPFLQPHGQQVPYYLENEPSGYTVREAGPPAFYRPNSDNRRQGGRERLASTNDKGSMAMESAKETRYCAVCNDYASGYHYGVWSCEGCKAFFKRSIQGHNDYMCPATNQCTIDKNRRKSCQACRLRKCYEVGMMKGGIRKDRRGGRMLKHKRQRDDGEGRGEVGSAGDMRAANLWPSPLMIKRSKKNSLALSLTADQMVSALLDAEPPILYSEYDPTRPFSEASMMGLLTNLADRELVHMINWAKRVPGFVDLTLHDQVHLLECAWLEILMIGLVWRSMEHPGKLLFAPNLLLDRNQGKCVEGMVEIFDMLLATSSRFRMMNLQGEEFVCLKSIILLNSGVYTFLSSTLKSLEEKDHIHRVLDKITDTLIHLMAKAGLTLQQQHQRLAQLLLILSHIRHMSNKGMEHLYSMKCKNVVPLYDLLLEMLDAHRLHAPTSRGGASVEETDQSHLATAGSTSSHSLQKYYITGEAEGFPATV
Method in brief: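 MCF-7 cells stimulated with 10 nM E2 and co-treated with compound. PgR mRNA measured by real-time PCR, normalized to GAPDH and quantified by the ΔΔCT method. The 10 nM E2 level was set as 100%. Mean ± SD, n = 3.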

[10] = test system: MCF7; assay: Cell cycle arrest in human MCF7 cells assessed as G2/M phase accumulation at 1 uM after 6 hrs by propidium iodide staining based flow cytometry (reference value: 22.46%); assay type: functional; method in brief: as §2
[11] = test system: Chorioallantoic membrane; assay: In vivo antiangiogenic activity in chicken fertilized egg chorioallantoic membrane after 72 hrs; assay type: functional, organism-based; conditions: Gallus gallus
Method in brief: (§4)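 Fertilized eggs incubated 7 days at 37 °C, 5% CO2, with saturated humidity. A ~1 cm2 shell window exposed the CAM. Compounds in DMSO were applied on sterile methyl cellulose filter papers placed on the CAM, with PBS as blank. Window taped shut, eggs incubated 72 h at 37 °C, 60% relative humidity.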

[12] = test system: MCF7; assay: Cell cycle arrest in human MCF7 cells assessed as G0/G1 phase accumulation at 1 uM after 6 hrs by propidium iodide staining based flow cytometry (reference value: 42.62%); assay type: functional; method in brief: as §2
[13] = test system: Chorioallantoic membrane; assay: In vivo antiangiogenic activity in chicken fertilized egg chorioallantoic membrane at 40 uM after 72 hrs; assay type: functional, organism-based; conditions: Gallus gallus; method in brief: as §4
[14] = test system: MCF7; assay: Cell cycle arrest in human MCF7 cells assessed as S phase accumulation at 1 uM after 6 hrs by propidium iodide staining based flow cytometry (reference value: 33.14%); assay type: functional; method in brief: as §2
[15] = test system: MCF7; assay: Cell cycle arrest in human MCF7 cells assessed as G0/G1 phase accumulation at 2 uM after 6 hrs by propidium iodide staining based flow cytometry (reference value: 42.62%); assay type: functional; method in brief: as §2
[16] = test system: MCF7; assay: Cell cycle arrest in human MCF7 cells assessed as G2/M phase accumulation at 2 uM after 6 hrs by propidium iodide staining based flow cytometry (reference value: 22.46%); assay type: functional; method in brief: as §2
[17] = test system: MCF7; assay: Cell cycle arrest in human MCF7 cells assessed as S phase accumulation at 2 uM after 6 hrs by propidium iodide staining based flow cytometry (reference value: 33.14%); assay type: functional; method in brief: as §2
[18] = test system: MCF7; assay: Effect on AIM2 mRNA expression in human MCF7 cells at 2 uM by RT-PCR method; assay type: functional, cell-based; method in brief: as §3

Row | Structure (SMILES) | IC50 [1] [µM] | IC50 [3] [µM] | IC50 [4] [µM] | inhibition [9] | Activity [2] | IC50 [5] [µM] | IC50 [6] [µM] | Activity [7] | Activity [8] | Activity [10] [%] | Activity [11] | Activity [12] [%] | Activity [13] | Activity [14] [%] | Activity [15] [%] | Activity [16] [%] | Activity [17] [%] | Activity [18]
1 | COc1ccc2c(c1)CC[C@@H]1[C@@H]2[C@H](OC(=O)c2ccc(NC(=O)CN(C)C)cc2)C[C@]2(C)[C@@H](OC)CC[C@@H]12 | 6.49 | 3.42 | 34.3 |  | Active | 15.6 | 6.97 |  |  |  |  |  |  |  |  |  |  | 
2 | COc1cc2c(cc1OC)[C@@H]1[C@@H](CC2)[C@@H]2CC[C@H](OC)[C@@]2(C)C[C@H]1OC(=O)c1ccc(NC(=O)CN2CCN(C)CC2)cc1 | 4.29 | 5.22 | 4.33 | Dose-dependent effect | Active | 5.55 | 4.85 | Dose-dependent effect | inactive | 44.06 | Dose-dependent effect | 25.95 | Active | 31.14 | 17.78 | 49.19 | 33.77 | 
3 | CN1CCN(CC(=O)Nc2ccc(C(=O)O[C@@H]3C[C@]4(C)[C@@H](O)CC[C@H]4[C@@H]4CCc5cc(O)ccc5[C@H]43)cc2)CC1 | 19.4 | 15.1 | 29.6 |  | Active | 9.66 | 37 |  |  |  |  |  |  |  |  |  |  | 
4 | COc1cc2c(cc1O)CC[C@@H]1[C@@H]2CC[C@]2(C)[C@@H](O)CC[C@@H]12 [2-METHOXYESTRADIOL] | 12.3 | 11 | 6.01 |  | Active | 8.96 | 14.2 |  |  |  |  |  |  |  |  |  |  | 
5 | COc1cc2c(cc1OC)[C@@H]1[C@@H](CC2)[C@@H]2CC[C@H](OC)[C@@]2(C)C[C@H]1OC(=O)c1ccc(NC(=O)CN(C)C)cc1 | 8.94 | 1.78 | 28.2 |  | Active | 6.32 | 5.88 |  |  |  |  |  |  |  |  |  |  | 
6 | CN(C)CC(=O)Nc1ccc(C(=O)O[C@@H]2C[C@]3(C)[C@@H](O)CC[C@H]3[C@@H]3CCc4cc(O)ccc4[C@H]32)cc1 | 23.4 | 8.92 | 47.2 |  | Active | 37.5 | 32 |  |  |  |  |  |  |  |  |  |  | 
7 | CC/C(=C(\c1ccccc1)c1ccc(OCCN(C)C)cc1)c1ccccc1 [TAMOXIFEN] |  |  |  |  | -60.1% |  |  |  |  |  |  |  |  |  |  |  |  | inactive

Second part, led by results:

Row | IC50 [1] [µM] | IC50 [3] [µM] | IC50 [4] [µM] | inhibition [9] | Structure (SMILES) | Activity [2] | IC50 [5] [µM] | IC50 [6] [µM] | Activity [7] | Activity [8] | Activity [10] [%] | Activity [11] | Activity [12] [%] | Activity [13] | Activity [14] [%] | Activity [15] [%] | Activity [16] [%] | Activity [17] [%] | Activity [18]
8 | 17.6 | 23.5 | 28 |  | COCOc1ccc2c(c1)CC[C@@H]1[C@@H]2[C@H](OC(=O)c2ccc(NC(=O)CN(C)C)cc2)C[C@]2(C)[C@@H](OCOC)CC[C@@H]12 | Active | 28.5 | 17.7 |  |  |  |  |  |  |  |  |  |  | 
9 | 3.74 | 3.05 | 15 |  | COc1cc2c(cc1OC)[C@@H]1[C@@H](CC2)[C@@H]2CC[C@H](OC)[C@@]2(C)C[C@H]1OC(=O)c1ccc(NC(=O)CN2CCCC2)cc1 | Active | 5.51 | 2.63 |  |  |  |  |  |  |  |  |  |  | 
10 | 17.1 | 25.4 | 14.3 |  | COCOc1ccc2c(c1)CC[C@@H]1[C@@H]2[C@H](OC(=O)c2ccc(NC(=O)CN3CCCC3)cc2)C[C@]2(C)[C@@H](OCOC)CC[C@@H]12 | Active | 7.3 | 9.28 |  |  |  |  |  |  |  |  |  |  | 
11 | 39.1 | 21.1 | 34.7 |  | C[C@]12C[C@@H](OC(=O)c3ccc(NC(=O)CN4CCCC4)cc3)[C@@H]3c4ccc(O)cc4CC[C@H]3[C@@H]1CC[C@@H]2O | Active | 17.3 | 36.1 |  |  |  |  |  |  |  |  |  |  | 
12 | 2.85 | 2.73 | 4.06 | Dose-dependent effect | COCOc1ccc2c(c1)CC[C@@H]1[C@@H]2[C@H](OC(=O)c2ccc(NC(=O)CN3CCN(C)CC3)cc2)C[C@]2(C)[C@@H](OCOC)CC[C@@H]12 | Active | 7.75 | 5.23 | Dose-dependent effect | inactive | 41.9 | Dose-dependent effect | 21.47 | Active | 34.82 | 14.63 | 51.41 | 34.57 | 
13 | 10.6 | 8.64 | 13.7 |  | COc1ccc2c(c1)CC[C@@H]1[C@@H]2[C@H](OC(=O)c2ccc(NC(=O)CN3CCCC3)cc2)C[C@]2(C)[C@@H](OC)CC[C@@H]12 | Active | 4.79 | 3.69 |  |  |  |  |  |  |  |  |  |  | 
14 | 18.1 | 8.12 | 12.9 |  | COc1ccc2c(c1)CC[C@@H]1[C@@H]2[C@H](OC(=O)c2ccc(NC(=O)CN3CCN(C)CC3)cc2)C[C@]2(C)[C@@H](OC)CC[C@@H]12 | Active | 7.52 | 5.88 |  |  |  |  |  |  |  |  |  |  | 

— ChEMBL document CHEMBL4130384, “Design, synthesis and biological evaluation of novel 2-methoxyestradiol analogs as dual selective estrogen receptor modulators (SERMs) and antiangiogenic agents” (Eur J Med Chem, 2017)
